The text below walks through data of ChEMBL document CHEMBL2311271 (Eur J Med Chem, 2013).

Common to all, as to assay type: functional, cell-based
The subject of assay [1] is Bel-7402. Nature of the assay: Cytotoxicity against human Bel7402 cells by MTT assay. The procedure, abridged:
(§1)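 Cells grown in RPMI-1640 with 10% fetal calf serum plus penicillin and streptomycin, 37 °C, 5% CO₂. Compounds in DMSO, final ≤2% (v/v), tested in 96-well cultures with MTT staining. IC₅₀ = concentration cutting optical density 50% versus untreated cells; three replicate wells per point; mean of three independent determinations.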
In general terms: Tetrazolium assays rely on reduction of a dye to a coloured formazan, in cell work by metabolically active cells.

The test system of assay [2] is 769-P. Nature of the assay: Cytotoxicity against human 769-P cells by MTT assay. In outline:
as §1

Assay [3] relates to MCF7. The assay is described as follows: Cytotoxicity against human MCF7 cells by MTT assay. In outline: as §1
In assay [4] the test system is HT-29. Nature of the assay: Cytotoxicity against human HT-29 cells by MTT assay. The procedure, abridged:
as §1

For assay [5], the system named is A549. Nature of the assay: Cytotoxicity against human A549 cells by MTT assay. In outline: as §1
For assay [6], the system named is HepG2. The assay is described as follows: Cytotoxicity against human HepG2 cells by MTT assay. The procedure, abridged:
as §1

Assay [7] deals with U-251. Nature of the assay: Cytotoxicity against human U251 cells by MTT assay. In outline:
as §1

Assay [8] can be described thus: Cytotoxicity against human Blu-87 cells by MTT assay. The procedure, abridged:
as §1

The test system of assay [9] is SCaBER. Nature of the assay: Cytotoxicity against human SCaBER cells by MTT assay. The procedure, abridged: as §1
The test system of assay [10] is OS-RC-2. Nature of the assay: Cytotoxicity against human OS-RC2 cells by MTT assay. The procedure, abridged:
as §1

The test system of assay [11] is 786-0. The assay is described as follows: Cytotoxicity against human 786-0 cells by MTT assay. The procedure, abridged: as §1
Assay [12] deals with BGC-823. The assay is described as follows: Cytotoxicity against human BGC823 cells by MTT assay. The procedure, abridged:
as §1

The subject of assay [13] is HeLa. The assay is described as follows: Cytotoxicity against human HeLa cells by MTT assay. The procedure, abridged:
as §1

The test system of assay [14] is CWR22R. Nature of the assay: Cytotoxicity against human 22Rv1 cells by MTT assay. In outline: as §1
Assay [15] relates to A-375. Nature of the assay: Cytotoxicity against human A375 cells by MTT assay. The procedure, abridged: as §1
Assay [16] relates to KB. Nature of the assay: Cytotoxicity against human KB cells by MTT assay. The procedure, abridged:
as §1

Take `CCCCn1c2cc(OCC(C)C)ccc2c2cc[n+](Cc3ccccc3)c(C)c21`: the IC50 (usually the concentration that inhibits the measured activity by half) in [1] worked out at 2.7 µM; in assay [2] it was 4.6 µM; in [3], 10.4 µM; in assay [4] it was 3.1 µM; in [5], 3.8 µM; in [6], 4.2 µM. In addition, the IC50 in assay [7] was 12.1 µM; in assay [8], 12.3 µM; in [9], 18.2 µM; in assay [10], 3.2 µM; in assay [11], 2.5 µM; in assay [12], 4.6 µM. Moreover, the IC50 in [13] was 3.9 µM; in assay [14], 6.7 µM; in assay [15] it was 4.2 µM; in [16], 2 µM.
As for `CCCCn1c2cc(OCc3ccccc3)ccc2c2cc[n+](Cc3ccccc3)c(C)c21`, the 50% inhibitory concentration (IC50) in [1] turned out to be 3.6 µM; in [2], 20 µM; in assay [3], 15.7 µM; in assay [4], 3.7 µM; in assay [5] it was 4.4 µM; in [6], 2.7 µM. In addition, the IC50 is 5.5 µM in assay [7]; 4.6 µM in assay [8]; 8.5 µM in assay [9]; 3.6 µM in assay [10]; < 1.5 µM in assay [11]; 21.4 µM in [12]. Moreover, the IC50 in assay [13] worked out at 2.2 µM; in assay [14], 2.1 µM; in assay [15], 4 µM; in assay [16] it was 4 µM.
`CCCCCCCCOc1ccc2c3cc[n+](Cc4ccccc4)c(C)c3n(CCCC)c2c1`: the IC50 in assay [1] is 0.86 µM; in [2] it was < 1.5 µM; in [3] it was 4.1 µM; in [4] it was 3.2 µM; in [5] it was < 1.5 µM; in [6], 2.7 µM. Besides, the IC50 in [7] is 2 µM; in assay [8], 2 µM; in [9] it was 4.6 µM; in assay [10], < 1.5 µM; in assay [11], < 1.5 µM; in [12], 3.7 µM. The IC50 in assay [13] was 4 µM; in assay [14], 2.9 µM; in assay [15] it was < 1.5 µM; in [16] it was < 1.5 µM.
For the compound `CCCCCCCCCCOc1ccc2c3cc[n+](Cc4ccccc4)c(C)c3n(CC(C)C)c2c1`, the IC50 was 5.8 µM in assay [1]; < 1.5 µM in assay [2]; 1.8 µM in assay [3]; 1.7 µM in assay [4]; < 1.5 µM in assay [5]; 2.4 µM in assay [6]. Besides, the IC50 in [7] came out at 1.5 µM; in assay [8], 3.2 µM; in assay [9] it was 7.8 µM; in assay [10] it was 4 µM; in assay [11] it was 1.9 µM; in [12] it was 2 µM. The half-maximal inhibitory concentration (IC50) in assay [13] is 1.6 µM; in [14] it was < 1.5 µM; in [15], < 1.5 µM; in [16], < 1.5 µM.
`Cc1c2c(cc[n+]1Cc1ccccc1)c1ccc(OCC(C)C)cc1n2CC(C)C`: the IC50 is 4.3 µM in assay [1]; < 1.5 µM in assay [2]; 2.9 µM in assay [3]; 4.2 µM in assay [4]; 4.3 µM in [5]; 5.7 µM in assay [6]. In addition, the IC50 came out at 4.5 µM in assay [7]; 5.2 µM in [8]; 12.8 µM in assay [9]; 8.3 µM in assay [10]; 3.4 µM in assay [11]; 5.4 µM in assay [12]. For the same compound, the IC50 in [13] is 2.1 µM; in assay [14] it was 2.6 µM; in [15], 3.9 µM; in assay [16], < 1.5 µM.
As for `CCCCOc1ccc2c3cc[n+](Cc4ccccc4)c(C)c3n(CC(C)C)c2c1`, the IC50 in [2] came to 2.3 µM; in assay [4] it was 4 µM; in [5] it was 2.2 µM; in assay [7], 1.8 µM; in assay [8], 8.9 µM; in assay [9], 9.7 µM. Besides, the IC50 is 5.8 µM in [10]; 2.4 µM in assay [11]; < 1.6 µM in [14]; 2.1 µM in assay [15]; 6 µM in assay [16].
